Screening results from PubChem.
PPC-1+TRAIL kill = compounds killing PPC-1 cancer cells with TRAIL present, primary screen, TRAIL potentiator project, ATPLite luminescence, uHTS; PPC-1 cells + TRAIL, ATPLite viability luminescence; cell killing (% activity), % at 4 µM or 5 µM; actives 0.41% (n = 220,000); AID 1443, 2008;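 active means cell killing above 50% in the first pass at 4 µM, then a duplicate retest at 5 µM averaging 50% or more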;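 further: plate controls were cells with TRAIL plus DMSO for no effect and medium-only wells lacking cells for full effect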
FLuc inhib CS = firefly luciferase enzyme inhibitors, primary screen, artefact control for luciferase-based inhibitor screens, biochemical, luminescence, ATPLite; Luciferin 4-monooxygenase (Photinus pyralis), P08659; 10 min; inhibition, % at 10 µM; actives 1.5% (n = 200,000); AID 1006, 2008;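 active means inhibition above about 50% when tested at 10 µM, limit read from the data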
Target sequence (P08659 whole entry, looked up): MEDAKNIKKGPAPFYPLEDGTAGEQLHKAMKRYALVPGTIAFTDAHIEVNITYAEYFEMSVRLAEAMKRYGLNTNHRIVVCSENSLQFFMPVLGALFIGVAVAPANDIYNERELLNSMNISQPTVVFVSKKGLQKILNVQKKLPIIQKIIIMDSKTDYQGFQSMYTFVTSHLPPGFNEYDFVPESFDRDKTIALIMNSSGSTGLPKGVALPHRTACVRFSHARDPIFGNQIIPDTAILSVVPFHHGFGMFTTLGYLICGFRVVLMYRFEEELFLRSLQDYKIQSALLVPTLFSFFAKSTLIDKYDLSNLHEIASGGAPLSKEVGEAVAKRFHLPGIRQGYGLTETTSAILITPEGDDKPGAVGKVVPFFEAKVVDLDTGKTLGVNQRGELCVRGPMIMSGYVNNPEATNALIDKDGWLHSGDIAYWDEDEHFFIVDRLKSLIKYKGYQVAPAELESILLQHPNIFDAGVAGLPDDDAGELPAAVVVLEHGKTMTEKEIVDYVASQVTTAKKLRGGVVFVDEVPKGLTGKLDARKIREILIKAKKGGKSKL
FLuc stim CS = FLuc activators, initial screening, artefact control for FLuc-dependent activation tests, biochemical, ATPlite luminescence | ATPlite luciferase biochemical, 10 min; 0 = ATP-free wells, 1 = DMSO control | activation factor at 10 µM | 200,000 tested, under 10 active | Luciferin 4-monooxygenase (Photinus pyralis), P08659;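 active means luciferase activation factor, scaled between plate controls, of at least 2 with compound at 10 µM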
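System: cell-free luciferase reagent; medium: PBS as buffer for the ATP substrate; doses: test compounds dosed from 2 mM stocks in 100% DMSO; incubation: 10 min, room temperature; measured by: luminescence from luciferase reaction; read-out: luciferase activation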
C8 TRAIL sens = viability loss with TRAIL in NB7+C8 cells, primary screen, TRAIL sensitizer project, cell-based, ATPlite luminescence. inhibition (viability loss, TRAIL sensitization), % at 10 µM. actives 1% (n = 360,000). AID 624354, 2012;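 active means compounds causing at least 50% loss of cell viability in the single-dose screen, relative to plate controls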
PPC1 cytotox = cytotoxicity in PPC-1 cells, confirmation, cytotoxicity control for TRAIL apoptosis potentiator project, cell-based, ATP content luminescence. cytotoxicity, % at 5 µM. PPC-1 viability, ATPlite luminescence, overnight. shares compounds with PPC-1+TRAIL kill. actives 50% (n = 1,200);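 active means reconfirmed compounds whose average cytotoxicity reaches 50% or more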;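 further: 0% = DMSO-treated cells and 100% = wells holding medium but no cells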
* marks the source's active call; other numbers are inactive results; nt = no result given. Shown are actives, neighbours in structure and some others; about 1.5% of the full set was active somewhere.

SMILES	PPC-1+TRAIL kill	FLuc inhib CS	FLuc stim CS	C8 TRAIL sens	PPC1 cytotox
COc1ccc(C(=O)NC(=O)Nc2cc(C)ccn2)cc1	87*	92*	0.1	84*	87*
Cc1cccc(OCc2nnc(SCC(=O)c3cccs3)n2C)c1C	7	-3	1	-6	nt
CCOC(=O)Nc1ccc(S(=O)(=O)NCCCN2CCOCC2)cc1	9	-6	1.1	-1	6
NNC(=O)c1cc2c(s1)CCCCCC2	-6	-5	1.1	-15	-1
O=C(CSc1nc2ccc(Cl)cc2[nH]1)NCCc1ccccc1	-6	-5	1	-2	nt
COc1cc(NC(=O)c2ccccc2)cc(OC)c1	15	25	0.7	21	nt
CCCCCN=Cc1c(C)[nH]n(-c2nc3ccccc3s2)c1=O	91*	52*	0.5	84*	91*
Cc1cc(C(=O)COC(=O)c2cccnc2Cl)c(C)n1CC1CCCO1 (centres undefined)	79*	96*	0	16	77*
O=C(Nc1nc2cc3c(cc2s1)OCO3)c1ccco1	68*	nt	nt	75*	72*
Cc1ccc(C(=O)Nc2ccc(Cl)cc2C)c(Cl)c1	44	76*	0.2	55*	nt
COc1ccc(CNC(=O)c2c(C)oc3c2C(=O)c2ccccc2C3=O)cc1	59*	-10	1.1	94*	57*
CC(=O)Nc1ccc(S(=O)(=O)N2CCC(C(=O)Nc3nccs3)CC2)cc1	nt	nt	nt	8	nt
O=C(CCl)N=c1sccn1Cc1ccc(Cl)cc1Cl	98*	-1	1	97*	96*
CCCCC[C@H](C)N1C[C@H](COCc2ccccc2)Oc2cc(N3CC[C@@H](N(C)C)C3)ccc2S1(=O)=O	nt	nt	nt	28	nt
Cc1nn2cc(-c3ccccc3)nc2s1	21	47	0.5	28	nt
Cc1ccc(-n2c(CNc3ccc(F)cc3)nnc2SCC(=O)O)cc1	0	-4	1	7	nt
CCOC(=O)c1cn[nH]c1NC(=S)Nc1ccc(OC)cc1	60*	nt	nt	67*	59*
COc1ccc(-c2cn3c4c(sc3n2)CCCC4)cc1	76*	91*	0.1	79*	74*
COC1=C(Br)C(=O)c2nc(C)ccc2C1=O	nt	nt	nt	0	nt
COc1cccc2[nH]c3ccccc3c(=O)c12	nt	nt	nt	2	nt
CC(=O)Nc1sc(C)c(C)c1C(=O)Nc1ccc(C)cc1	10	-3	1	-20	nt
Cc1ccc(Nc2nc(N)nc(CCl)n2)c(C)c1	92*	nt	nt	96*	92*
O=C(CCN1C(=O)c2ccccc2C1=O)Nc1nc2ccccc2s1	16	3	1	3	nt
O=C(c1cccc([N+](=O)[O-])c1)n1nc(-c2ccccc2)nc1NCc1ccccc1	1	-10	1.1	1	nt
O=C(O)c1ccc(N/N=C/c2cc3cc4c(cc3nc2Cl)OCCO4)cc1	88*	nt	nt	93*	91*
SMILES	PPC-1+TRAIL kill	FLuc inhib CS	FLuc stim CS	C8 TRAIL sens	PPC1 cytotox
CC(C)NC(=O)c1cc2c(s1)CCCC2	22	5	1	4	nt
CCOc1ccc(-c2cc(C(=O)O)c3ccccc3n2)cc1	77*	95*	0.1	83*	77*
CSc1ncccc1C(=O)Nc1nnc(C2CC2)s1	5	2	1	-3	nt
Cc1ccc(C(=O)Nc2nc3c(s2)CCCC3)o1	52*	82*	0.2	65*	53*
CCCc1ccc(C(=O)NC(=O)c2ccccc2O)cc1	61*	nt	nt	74*	61*
CC(C)(C)C(=O)Nc1cccc(-c2nc3ccccc3c(=O)o2)c1	52*	20	0.8	59*	53*
COc1ccc(C(=O)Nc2ccc(Cc3ccncc3)cc2)cc1Br	4	1	1	4	20
Cc1nc(-c2ccc3c(c2)OCCCO3)cs1	8	nt	nt	21	nt
OC(c1cc(-c2ccc(Cl)cc2)nc2ccccc12)C1CCCCN1 (centres undefined)	9	nt	nt	33	-6
S=c1nc(NCc2ccc3c(c2)OCO3)c2ccccc2[nH]1	nt	nt	nt	-7	nt
Cc1cc(/C=C2/C(=O)NN(c3ccccc3)C2=O)c(C)n1-c1cccc(O)c1	81*	94*	0.1	85*	83*
O=C(NCC1CCCO1)c1ccc2c(c1)C(=O)N(C1CCCCC1)C2=O (centres undefined)	9	-9	1.1	-7	-5
Cc1nn(-c2nc3ccccc3[nH]2)c(=O)c2ccccc12	97*	97*	0	96*	97*
Cc1ccc(C(=O)Nc2ncc(C)s2)o1	18	41	0.6	13	nt
c1cn2c(Nc3ccc4c(c3)OCCO4)c(-c3ccc(N4CCOCC4)cc3)nc2cn1	14	nt	nt	22	nt
O=C(CSc1ncnc2nc[nH]c12)c1ccccc1	5	4	1	24	nt
CCN1/C(=C/C=C/C=C/c2sc3ccccc3[n+]2CC)Sc2ccccc21	10	33	0.7	nt	nt
O=C(O)c1ccccc1NC(=O)C1CCCO1 (centres undefined)	7	-2	1	-14	6
O=C(Nc1nc2c(s1)CCCC2)c1cccs1	51*	80*	0.2	62*	52*
O=C(NCCc1ccccc1)c1ccncc1	16	-5	1	nt	nt
Cc1ccc(NC(=O)c2cc(C(=O)Nc3ccc(C)cc3)n(C)n2)cc1	nt	nt	nt	-9	nt
COc1ccc(-n2c(C)cc(SC)c(C(C)=O)c2=S)cc1	14	4	1	-5	-7
Nc1cccc(-c2nc3ccccc3s2)c1	36	76*	0.2	51*	39
O=C1COc2ccc(C(=O)COC(=O)CNC(=O)c3ccccc3)cc2N1	13	-5	1.1	-10	nt
Cc1ccc(-n2c(CSc3nc(C)cc(C)n3)n[nH]c2=S)cc1	14	9	0.9	-10	nt
SMILES	PPC-1+TRAIL kill	FLuc inhib CS	FLuc stim CS	C8 TRAIL sens	PPC1 cytotox
Clc1ccc2c(c1)C1OCCC1C(c1ccco1)N2 (centres undefined)	20	54*	0.5	21	nt
CC1CCCC(NC(=O)C2CCN(S(=O)(=O)c3cnc[nH]3)CC2)C1C (centres undefined)	nt	nt	nt	8	nt
O=C(O)c1ccc(CNCc2ccc(F)cc2)cc1	-4	-6	1.1	3	nt
COC(=O)CC(NC(=O)c1ccc(C)cc1)c1ccccc1 (centres undefined)	9	65*	0.3	3	nt
CCCCN(C)S(=O)(=O)c1c(C)[nH]c(=O)[nH]c1=O	5	-8	1.1	5	0
CC(C)OC(=O)CN1C(=O)C(C)(C)Oc2ccc(C(=O)NC(C)(C)C)cc21	19	1	1	-5	nt
Cc1ccc(Cl)cc1NC(=O)c1ccc(CSc2nnnn2C)cc1	-16	1	1	12	nt
Cn1c(/C=C/c2ccccc2)nc2ccccc2c1=O	nt	nt	nt	-8	nt
Cc1ccccc1-c1nc2ccccc2o1	-14	8	0.9	-4	nt
O=C(O)Cn1ncc2ccccc2c1=O	18	-3	1	-4	nt
